Reference: ChEMBL document CHEMBL2203220, “Linear and cyclic dipeptides with antimalarial activity” (Bioorg Med Chem Lett, 2012)
Where a SMILES comes first, the peptide text is derived from it. [ ]: non-standard residue; d: D form. The star is where a group is joined. ξ: configuration not given here. Boc = CC(C)(C)OC(=O)*; ξOrn = NCCCC(N)C(=O)O; OtBu = CC(C)(C)O*; Sar = CNCC(=O)O

Columns and labels:
Plasmodium berghei [1] = assay: Antimalarial activity against schizonts of chloroquine-sensitive Plasmodium berghei ANKA 2.34 after 16 hrs; assay type: functional, organism-based; details: ANKA 2.34, 16 h
Outline: (§1)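 P. berghei cultures were exposed to peptides in PBS with 0.1% DMSO and 5% ethanol for 16 h at 37 °C, with chloroquine as positive control. Smears were made from 0.5 mL culture samples and schizonts counted per 2000 erythrocytes. Four concentrations were each run in duplicate and averaged. IC50 is the concentration giving 50% fewer schizonts than drug-free controls, extrapolated from the concentration–response curve.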

Plasmodium berghei [2] = assay: Antimalarial activity against schizonts of chloroquine-sensitive Plasmodium berghei ANKA 2.34 assessed as chemosuppression of schizont numbers at 200 uM after 16 hrs relative to control; assay type: functional
Outline: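 Peptides in PBS with 0.1% DMSO and 5% ethanol were incubated with P. berghei cultures for 16 h at 37 °C, with chloroquine as positive control. Schizonts per 2000 erythrocytes were counted on smears from 0.5 mL culture samples, in duplicate and averaged. Reduction in schizont number is expressed against drug-free control cultures.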

Plasmodium berghei [3] = assay: Antimalarial activity against Plasmodium berghei; assay type: functional, organism-based; outline: as §1

| SMILES | IC50 (Plasmodium berghei [1]) [µM] | Activity (Plasmodium berghei [2]) [%] | IC50 (Plasmodium berghei [3]) [µM] |
| --- | --- | --- | --- |
| CC(C)[C@H](NC(=O)[C@H](Cc1ccccc1)NC(=O)OC(C)(C)C)C(=O)OC(C)(C)C (Boc-Phe-Val-OtBu) | 3.23 | 77.94 | – |
| O=C1CNC(=O)[C@H](Cc2ccccc2)N1 | 4.26 | 70.37 | – |
| COC(=O)CN(C)C(=O)[C@H](Cc1ccccc1)NC(=O)OC(C)(C)C (Boc-Phe-[Sar]-OMe) | 3.63 | 79.41 | – |
| CC(C)[C@H](NC(=O)OC(C)(C)C)C(=O)N[C@H](C(=O)OC(C)(C)C)C(C)C (Boc-Val-Val-OtBu) | 2.81 | 77.64 | – |
| CC(C)[C@H](NC(=O)[C@@H](CCCNC(=O)OCc1ccccc1)NC(=O)OC(C)(C)C)C(=O)OC(C)(C)C | 2.78 | 72.64 | – |
| COC(=O)[C@H](Cc1ccccc1)NC(=O)[C@H](CCCNC(=O)OCc1ccccc1)NC(=O)OC(C)(C)C | > 200 | 40 | – |
| CC(C)[C@@H]1NC(=O)[C@H](CCCNC(=O)OCc2ccccc2)NC1=O | 66 | 69.23 | – |
| CC(C)[C@@H]1NC(=O)[C@H](CCCCNC(=O)OCc2ccccc2)NC1=O | 3.12 | 79.2 | – |
| CC(C)(C)OC(=O)N[C@@H](Cc1ccccc1)C(=O)N[C@@H](Cc1ccccc1)C(=O)OC(C)(C)C (Boc-Phe-Phe-OtBu) | 112 | 55.73 | – |
| CC(C)[C@@H]1NC(=O)[C@H](Cc2ccccc2)NC1=O | 3.89 | 61.07 | – |
| CC(C)[C@@H]1NC(=O)CNC1=O | 3.23 | 88.03 | – |
| CN(CC(=O)OC(C)(C)C)C(=O)[C@H](Cc1ccccc1)NC(=O)OC(C)(C)C (Boc-Phe-[Sar]-OtBu) | 3.38 | 79.41 | – |
| NCCCC(NC(=O)[C@H](Cc1ccccc1)NC(=O)C(CCCN)NC(=O)[C@@H](N)Cc1ccccc1)C(=O)O (stereo not given in full) (H-F[ξOrn]F[ξOrn]-OH) | – | – | 2.5 |
| O=C(NCCC[C@@H]1NC(=O)[C@H](Cc2ccccc2)NC1=O)OCc1ccccc1 | 123 | 72.93 | – |
| CC(C)[C@H](NC(=O)[C@H](CCCNC(=O)OCc1ccccc1)NC(=O)OC(C)(C)C)C(=O)OC(C)(C)C | 33.9 | 55.73 | – |
| CC(C)(C)OC(=O)N[C@@H](CCCNC(=O)OCc1ccccc1)C(=O)N[C@@H](Cc1ccccc1)C(=O)OC(C)(C)C | > 200 | 35.29 | – |
| CC(C)[C@@H]1NC(=O)[C@H](C(C)C)NC1=O | 2.45 | 87.18 | – |
| O=C1N[C@@H](Cc2ccccc2)C(=O)N[C@H]1Cc1ccccc1 | 2.54 | 84.33 | – |
| CC(C)[C@H](NC(=O)OC(C)(C)C)C(=O)N[C@@H](Cc1ccccc1)C(=O)OC(C)(C)C (Boc-Val-Phe-OtBu) | 7.07 | 73.08 | – |
| CC(C)[C@@H]1NC(=O)[C@@H](CCCNC(=O)OCc2ccccc2)NC1=O | 3.09 | 70.08 | – |
| NCCCC[C@H](N)C(=O)N[C@@H](Cc1ccccc1)C(=O)N[C@@H](Cc1ccccc1)C(=O)NC(CCCN)C(=O)O (stereo not given in full) (H-KFF[ξOrn]-OH) | – | – | 2.5 |
| CCN(CC)CCCC(C)Nc1ccnc2cc(Cl)ccc12 (stereo not given) [CHLOROQUINE] | 0.06 | 100 | – |
| CN1CC(=O)N[C@@H](Cc2ccccc2)C1=O | 2.26 | 83.76 | – |
| CC(C)(C)OC(=O)NCC(=O)N[C@@H](Cc1ccccc1)C(=O)OC(C)(C)C (Boc-Gly-Phe-OtBu) | 164 | 54.26 | – |
| CC(C)[C@H](NC(=O)CNC(=O)OC(C)(C)C)C(=O)OC(C)(C)C (Boc-Gly-Val-OtBu) | 3.16 | 59.55 | – |
| COC(=O)[C@@H](NC(=O)[C@@H](CCCNC(=O)OCc1ccccc1)NC(=O)OC(C)(C)C)C(C)C | 3.05 | 57.2 | – |
